Compound activity from PubChem.
Xi reactivation: activators of inactive X chromosome reactivation, primary screen, imaging, XiGFP fibroblasts, GFP high-content imaging, set 2. XiGFP mouse fibroblasts, % GFP-positive cells imaging, 3 d; cells co-treated with 5-aza-dC sensitizer; scaled so ellipticine positive control = 100%. activation, % at 7.58 µM. hit rate 0.055% among 360,000;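 active means mean normalized replicate activation at least 10% and every replicate at or above 10%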
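Material: XiGFP fibroblasts, SV40-immortalized. Buffer or medium: DMEM plus 5-aza-dC sensitizer. Compound: single concentration per compound, delivered by pin transfer. Times: 3 days compound exposure. Controls: ellipticine 6 µM.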
Vif inh: HIV Vif self-association inhibitors, primary screen, imaging, HEK293T, single point; HEK293T cells, Vif self-association by quenched fluorescence, 24 h; hit rate 0.35% among 340,000; inhibition, % at 7.49 µM; in the data active means inhibition above about 50%, passing the limit was not always enough
Wnt bcat act: Wnt/beta-catenin pathway activators, primary screen, cell-based, plate reader, single point; AID 743398, 2014; hit rate 1.2% among 300,000; Wnt/beta-catenin reporter cell assay, activator; activation, % at 9.35 µM; in the data active means activation above about 30%, passing the limit was not always enough
MITF act: activators of MITF-driven TRPM1 promoter reporter, primary screen, cell-based, SK-MEL-5, luciferase, single point; SK-MEL-5 TRPM1-promoter luciferase, 24 h; % of positive control, neutral wells = 0; activation, % at 12.5 µM; hit rate 0.75% among 300,000; AID 588334, 2011;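 active means mean activation of at least 80% with every replicate also reaching 80%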
esBAF inh: Bmi1 luciferase reporter increase in mESCs, primary screen, esBAF inhibitor project, mouse ES cells, Bmi1 luciferase knock-in, single point. 24 h; 100% = twice the neutral-well signal. reporter increase, % at 12.5 µM. hit rate 2% among 350,000; in the data active means activation above about 40%;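 further: a rise in the Bmi1 reporter signal indicates esBAF inhibition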
Large screens that a line does not name were inactive. In the library only some 2.6% were active in any assay of this set; here they are far more common.

COc1cccc(OCc2cc(C(=O)N(C)Cc3nc(C)cs3)no2)c1	esBAF inh 78
Cc1ccc(C(=O)Nc2nc3c(s2)CCCC3)o1	Wnt bcat act 57 (no result: Xi reactivation)
CC(=O)N1N=C(c2ccc(C)cc2)OC1c1ccc(Br)cc1 (centres undefined)	MITF act 89.9
CC1(CC(=O)Nc2ccccc2)NC(=S)N(c2ccccc2)N1 (centres undefined)	esBAF inh 29
COc1ccc(CCc2nc(-c3ccc(-n4cccc4)cc3)no2)cc1	none
Brc1ccccc1OCCOc1cccc2cccnc12	none (no result: esBAF inh)
OCC1OC(n2cnc3c(SCc4ccccc4)ncnc32)C(O)C1O (centres undefined)	none (no result: MITF act, esBAF inh)
Cc1ccc(-c2nc3cnccn3c2Nc2ccccc2)o1	esBAF inh 44 (no result: Vif inh, MITF act)
O=C1N/C(=N/O)S/C1=C/c1cccc([N+](=O)[O-])c1	Wnt bcat act 52
c1ccc(CSCc2cn3ccccc3n2)cc1	esBAF inh 70
Cc1cccc(-c2noc(-c3ccc(Cl)cc3[N+](=O)[O-])n2)c1	Wnt bcat act 43 (no result: esBAF inh)
C[C@@H]1CN([C@H](C)CO)C(=O)c2cc(NC(=O)Nc3ccc(F)cc3)ccc2O[C@H]1CN(C)S(=O)(=O)c1ccc(F)cc1	none (no result: Vif inh, Wnt bcat act, MITF act)
O=C(NC(=S)Nc1cccc2[nH]ncc12)c1ccccc1	none
O=C1CN(Cc2ccc(F)cc2)C[C@@H]2[C@H](c3ccc(-c4ccccc4F)cc3)[C@H](CO)N12	none (no result: Vif inh, Wnt bcat act, MITF act, esBAF inh)
NC(=O)c1c(NC(=O)c2ccc(F)cc2Cl)sc2c1CCC2	esBAF inh 49
CC(=O)Nc1ccc(C(=O)NCC(c2ccco2)N(C)C)cc1 (centres undefined)	none (no result: esBAF inh)
CCc1cc(C(=O)Cc2ccc(F)cc2)c(O)cc1O	none
CC(C)C[C@@H](CSc1ccccc1)N1CCN(C)CCC1=O	none
Clc1cc2c(c(CSc3nc4ccccc4n4cccc34)c1)OCOC2	Vif inh 76
C[C@@H]1CN([C@H](C)CO)C(=O)Cc2cc(NC(=O)NC3CCCCC3)ccc2O[C@H]1CN(C)C(=O)Nc1ccccc1	none (no result: Vif inh, Wnt bcat act, MITF act)
COc1ccc(-c2coc3cc(O)cc(O)c3c2=O)cc1	Wnt bcat act 55, MITF act 97, esBAF inh 46
Cc1ccccc1C(=O)Nc1ccc(Cl)cn1	none (no result: Xi reactivation, Wnt bcat act, MITF act)
C[C@@H]1CCCCO[C@@H](CN(C)S(=O)(=O)c2ccc(Cl)cc2)[C@H](C)CN([C@@H](C)CO)C(=O)c2cc(NC(=O)Nc3cccc4ccccc34)ccc2O1	none (no result: Vif inh, Wnt bcat act, MITF act)
CN(C)/C=C/C(=O)c1ccc(-n2cccc2)cc1	Wnt bcat act 54 (no result: Vif inh, esBAF inh)
CCOC(=O)C1(Cc2ccccc2Cl)CCN(C(=O)c2cnccn2)CC1	esBAF inh 67
O=C(N=C1N=C2C=CC=CN2Cc2ccccc21)c1ccc(S(=O)(=O)N2CCOCC2)cc1	MITF act 84 (no result: esBAF inh)
COc1ccc(OC(=O)c2cnn(-c3ccccc3)c2C)cc1	esBAF inh 67 (no result: Xi reactivation, Wnt bcat act)
COc1ccc(NC(=S)NCCSc2ccc(C)cc2)c(OC)c1	Wnt bcat act 61 (no result: Xi reactivation, esBAF inh)
O=C(Nc1ccccc1)C1=C[C@@H](c2ccc3c(c2)OCO3)C[C@@H](OCCCCO)O1	esBAF inh 67
Cc1c(C(=O)Nc2ccc3c(c2)OCCO3)cnn1C	none
COCC#Cc1ccc([C@H]2[C@H](CO)N3C(=O)CN(C(=O)C4CCC4)C[C@@H]23)cc1	none (no result: Vif inh, Wnt bcat act, MITF act, esBAF inh)
O=C(Nc1cccnc1)c1ccc(Br)s1	none (no result: Xi reactivation, Wnt bcat act)
O=C(N[C@@H]1CC[C@H](CCNS(=O)(=O)c2ccc(F)cc2)O[C@@H]1CO)c1cnccn1	none (no result: Vif inh, Wnt bcat act, MITF act)
O=C(Nc1ccc(Cl)cc1)N1[C@@H]2CNC[C@H]1C2c1ccc(/C=C/c2ccccc2)cc1 (some centres undefined)	none (no result: Vif inh, Wnt bcat act, MITF act, esBAF inh)
O=C(Nc1ccc(N2CCCC2)cc1)c1cc(Cl)ccc1Cl	none
CC(=O)Nc1ccc(NC(=O)c2ccccc2Br)cc1	none (no result: Vif inh, MITF act)
C[C@@H]1CN([C@H](C)CO)C(=O)c2cc(NC(=O)Nc3cccc4ccccc34)ccc2O[C@@H]1CN(C)Cc1ccc(C(=O)O)cc1	none (no result: Vif inh, Wnt bcat act, MITF act)
CN(C)c1ccc(/C=C2/SC(=O)N(CCN=C3NS(=O)(=O)c4ccccc43)C2=O)cc1	none (no result: esBAF inh)
O=C(C[C@@H]1C=C[C@@H](NC(=O)CN2CCOCC2)[C@@H](CO)O1)NC1CCCCC1	none (no result: Vif inh, Wnt bcat act, MITF act)
COC(=O)c1ccc(NC(=O)c2ccc(OC(C)=O)c(OC)c2)cc1	esBAF inh 50
CC(C(=O)N1CCOCC1)N1C(=O)c2cccc3cccc(c23)C1=O (centres undefined)	Wnt bcat act 33 (no result: esBAF inh)
